# Most compounds without a hit are left out; they make up all but 4.3% or so of the library.
# SR-BI uptake up: activators of SR-BI mediated HDL lipid uptake | AID 504775 | 320,000 compounds, 0.096% hits | CHO ldlA[mSR-BI] cells, DiI-HDL uptake fluorescence, 3 h; 100 = double the neutral-control signal | activation, % at 12.5 µM;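 active = mean replicate activation of at least 60% and every replicate at or above 60%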;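 note: 0% = median plate neutral-control signal and 100% = twice that signal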
#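 Assay system: CHO ldlA[mSR-BI] cells, LDL receptor-null, SR-BI overexpressing; medium: Ham's F12 with 0.5% BSA, HEPES 25 mM, pH 7.4; also added: DiI-HDL 10 µg/mL; timing: 3 h uptake period with compound, 37 °C; signal: DiI fluorescence, bottom read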
# AHR act: activators of human aryl hydrocarbon receptor | P35869 | AHR-responsive luciferase reporter cells, luminescence | activation, % at 5 µM | 320,000 compounds, 2.5% hits | AID 2796; in the data active = activation above about 47%;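 note: 0% = vehicle wells and 100% = reference agonist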
# CR mimetic SO: caloric restriction mimetics inhibiting age-related superoxide in yeast | S. cerevisiae aged cells, superoxide DHE fluorescence; stronger effect = lower value | superoxide response (% of plate mean), % at 10 µM | 330,000 compounds, 0.18% hits | AID 2690;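 active = superoxide response under a set limit, about three screen SD below normal, cut at about 65% in these data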;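 note: yeast aged for seven days with compound at 30 °C before DHE staining; 100% = average MFI of all compound-treated wells on the plate with controls excluded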
# Hep lipid drop: modulators of hepatic lipid droplet formation; AML12 mouse hepatocytes, oleate lipid droplets, BODIPY imaging; inhibition, % at 6.5 µM; 240,000 compounds, 0.4% hits; AID 1656;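 active = lipid droplet intensity inhibited by at least 50%, with more than 500 cells counted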
#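 System: AML12 hepatocytes (mouse). Probe or stimulus: oleic acid at 100 µM to induce lipid droplet formation. Times: overnight treatment with compound plus oleate. Detection: Image-based BODIPY and DAPI two-channel analysis. Evaluation: percent inhibition of filter-corrected integrated lipid droplet intensity per well.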
# SR-BI DiI inh: inhibitors of mouse SR-BI mediated HDL lipid uptake; ldlA[mSR-BI] CHO cells, DiI-HDL uptake fluorescence, 3 h; inhibition, % at 12.5 µM; 320,000 compounds, 0.96% hits; AID 488896;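 active = mean replicate inhibition of at least 70% and a set share of replicates each scoring 70 or more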;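 note: 0% = median of neutral control wells and 100% = median of positive control wells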
# Target sequence (Q61009 whole entry, looked up): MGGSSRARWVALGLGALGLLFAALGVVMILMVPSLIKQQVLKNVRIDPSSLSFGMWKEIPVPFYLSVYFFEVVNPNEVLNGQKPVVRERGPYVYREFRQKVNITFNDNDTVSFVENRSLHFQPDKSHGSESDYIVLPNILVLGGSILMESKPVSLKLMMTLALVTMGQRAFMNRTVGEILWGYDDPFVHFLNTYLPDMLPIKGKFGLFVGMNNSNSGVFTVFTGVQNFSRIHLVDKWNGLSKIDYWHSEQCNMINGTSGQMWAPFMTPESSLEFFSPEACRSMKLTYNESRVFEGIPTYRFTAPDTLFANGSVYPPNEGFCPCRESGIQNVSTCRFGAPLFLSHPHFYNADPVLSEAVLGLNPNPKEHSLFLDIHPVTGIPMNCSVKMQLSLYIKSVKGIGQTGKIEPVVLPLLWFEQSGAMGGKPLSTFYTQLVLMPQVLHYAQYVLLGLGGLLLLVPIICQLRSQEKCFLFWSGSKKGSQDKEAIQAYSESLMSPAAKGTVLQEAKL
# SMARCA2 activ: increases SMARCA2 function in MMTV reporter cells; MG213 cells, MMTV-luciferase reporter, dexamethasone, overnight; activation, % at 9.1 µM; 370,000 compounds, 1% hits; in the data active = activation above about 7.8%;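 note: 0% = vehicle wells and 100% = reference activator wells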
# Starred values were filed as active, the others as inactive; . = not tested or not shown.
SMILES,SR-BI uptake up,AHR act,CR mimetic SO,Hep lipid drop,SR-BI DiI inh,SMARCA2 activ
CCCc1ccc(NC(=O)C2CCN(c3cnccn3)CC2)cc1,-17,3,103,15,17,-2
COC(=O)[C@]12C[C@H](CC(=O)N3CCN(C(=O)C4CC4)CC3)C(=O)N(CCc3ccc(OC)c(OC)c3)C1=C[C@H](C1CCCC1)O[C@@H]2C,.,.,.,.,.,0
CCCCCCCCN1C(=O)[C@@H](CC(=O)NCC2CCCCC2)C[C@@]2(C(=O)OC)C1=C[C@H](COCc1ccccc1)O[C@@H]2C,.,.,.,.,.,-2
COc1ccc(CN2CCN(c3ncnc4scc(-c5ccc(F)cc5)c34)CC2)cc1,-35,3,104,-25,35,0
COc1ccc(C)cc1NC(=O)c1nn(C)cc1Br,-7,60*,82,0,7,-1
CCOC(=O)Cn1cc(CN2CCS(=O)(=O)N(Cc3ccc(Cl)cc3)C(C(=O)OC)C2)nn1 (configuration not stated),.,.,.,.,.,-5
O=C(CCCn1c(=O)c2cccn2c2cccnc21)NCCc1ccc(Cl)cc1,-79,-3,107,-4,79*,7
O=C(C(=O)N1CCN(S(=O)(=O)c2cccc(C(F)(F)F)c2)CC1)c1cccc(C(F)(F)F)c1,.,.,.,.,.,-7
COc1cc(OC)cc(-c2sc3ccc(OC)cc3c2C#CC2(N)CCCCC2)c1,-28,11,113,.,28,1
COc1cc(NC(=S)Nc2ccccn2)cc(OC)c1,3,74*,95,39,-3,0
O=C(Cn1sc2ccccc2c1=O)NC12CC3CC(CC(C3)C1)C2,26,3,100,-16,-26,.
COc1ccc2cc(C(=O)N3CCc4ccccc43)[nH]c2c1,-54,82*,106,4,54,2
Clc1ccccc1-c1cc2nc(NCCCn3ccnc3)ccn2n1,.,.,.,.,.,0
CC1CCN(C(=O)c2cc3c(ccc4ccccc43)o2)CC1,16,-7,99,-17,-16,3
CC1=Nc2ccccc2/C1=C/c1nc(-c2ccc(C)s2)oc1O,-103,8,94,-17,103*,0
c1ccc(-c2nc(-c3ccc(-c4ccon4)s3)no2)cc1,2,5,99,15,-2,4
O=C(Nc1nc(-c2ccc(Cl)s2)cs1)c1cccs1,-52,71*,100,.,52,-1
O=C(c1ccccc1OCc1ccccc1)N(Cc1ccccn1)CC1CCCO1 (configuration not stated),.,.,.,.,.,-4
O=C(N/N=C/c1cn[nH]c1-c1ccc(Cl)cc1)c1ccc([N+](=O)[O-])cc1,-95,25,125,-12,95*,1
C#CCNC(=O)C[C@H]1C[C@@]2(C(=O)OC)C(=C[C@H](C(C)C)O[C@@H]2C2CC2)N(CCC2=CCCCC2)C1=O,.,.,.,.,.,-3
CCOc1ccc2[nH]cc(C(=O)NCc3ccc(F)cc3)c(=O)c2c1,-28,.,112,.,28,2
Cc1ccn2c(/C=N/OCc3cccc(F)c3)c(-c3ccc(Cl)cc3)nc2c1,-78,-4,101,.,78*,-2
NC(=S)NN=C1c2cc(Cl)ccc2-c2c1cc(Cl)cc2[N+](=O)[O-],-105,.,.,.,105*,.
Cc1nc(SCc2nc3ccccc3[nH]2)c2oc3cc(Br)ccc3c2n1,-2,77*,106,.,2,0
O=C(Nc1cccc2ccccc12)N1CC=C(c2ccccc2)CC1,13,54*,105,-38,-13,-2
SMILES,SR-BI uptake up,AHR act,CR mimetic SO,Hep lipid drop,SR-BI DiI inh,SMARCA2 activ
Cc1ccc2cccc(NS(=O)(=O)c3ccccc3)c2n1,.,71*,86,-23,.,5
Cc1cc2c(cc1S(=O)(=O)NCc1ccccc1)n(C)c(=O)c(=O)n2C,10,0,92,-2,-10,1
O=C(N/N=C/c1ccc[nH]1)c1cc(-c2ccc(Cl)cc2)nc2ccccc12,-93,49*,104,-5,93*,-4
C/C(=N\NC(=O)CNc1cccc(C(F)(F)F)c1)c1cccc(Br)c1,-58,75*,97,-24,58,-1
CC(=O)c1c(C)nc(-c2ccccc2)nc1N,-11,77*,85,9,11,0
Cc1cc(C)cc(C(=O)OCCN(C)C2CN(Cc3cn(Cc4ccccc4F)nn3)S(=O)(=O)C2)c1 (configuration not stated),.,.,.,.,.,-1
COC[C@@H]1CCCN1c1ccc2c(c1)OCCCN(C1CC1)S2(=O)=O,.,.,.,.,.,-1
COc1ccc(-c2nc(C#N)c(NCCCn3ccnc3)o2)cc1OC,-5,70*,108,-3,5,-3
O=S(=O)(NNc1ncc(C(F)(F)F)cc1Cl)c1ccccc1,-27,69*,98,.,27,4
O=C(Nc1ccccc1)c1cc([N+](=O)[O-])ccc1NC1CCCCC1,-47,52*,112,-8,47,-5
CC(=O)n1cc([C@H]2C=C(C(=O)NCc3ccccc3)O[C@@H](OCc3ccc(CO)cc3)C2)c2ccccc21,-3,65*,104,-2,3,0
COc1cccc(C(=O)Nc2cc3c(cc2N2CCCC2)n(C)c(=O)n3C)c1,-3,13,81,-1,3,-2
Cc1ccc(NC(=O)C2COc3ccccc3O2)cc1 (configuration not stated),5,7,89,7,-5,4
O=C1Cc2ccccc2C(=O)N1OCc1ccc(Cl)cc1,-62,66*,112,.,62,-4
CN(C)c1ccc(C2CC(=O)OC3=C2C(=O)CC(C)(C)C3)cc1 (configuration not stated),68*,-1,108,0,-68,2
COc1ccc(Nc2cc(C)nc(N3CCOCC3)n2)cc1,-17,47,99,.,17,-1
CCC(C)C(=O)Nc1nc(C)c(-c2csc(Nc3ccc(Cl)cc3)n2)s1 (configuration not stated),-78,51*,.,.,78*,-1
O=S(=O)(c1ccccc1)N1CN(c2ccc(F)cc2F)c2nc3ccccc3nc21,.,10,94,.,.,6
Cc1nnc(NC(=O)Nc2cccc(Cl)c2)s1,-1,71*,129,15,1,3
Cc1ccc2[nH]c(CNC(=O)c3ccc(F)cc3)cc2c1,13,65*,102,1,-13,-3
CC1=NN(C(=O)c2ccccc2-n2cccc2)C(O)(C(F)(F)F)C1 (configuration not stated),32,2,102,-24,-32,-2
O=C(CCCCCN1C(=O)C2C3C=CC(C3)C2C1=O)Nc1ccc2ncccc2c1 (configuration not stated),.,.,.,.,.,0
N#Cc1nc(-c2ccco2)oc1NCCCn1ccnc1,3,70*,98,0,-3,1
Cc1ccc(-c2cc(C(=O)Nc3cc(C)on3)c3ccccc3n2)cc1,-74,10,102,-2,74*,0
CCCCNC[C@@]12CO[C@H](c3ccc(Cl)cc3)N1[C@@H](c1ccc(Cl)cc1)SC2,.,.,.,.,.,-4
COC(=O)[C@]12C[C@H](CC(=O)NCc3ccc(OC)c(OC)c3)C(=O)N(Cc3ccc4c(c3)OCO4)C1=C[C@H](C(C)C)O[C@@H]2C1CC1,.,.,.,.,.,1
CN1CCCCC(NC(=O)c2cccc(C(F)(F)F)c2)C1=O (configuration not stated),.,.,.,.,.,-1

# Screens as filed in PubChem BioAssay.
